The record followed here is the array DNA melting data of Ke et al. (doi:10.1101/2024.01.08.574731).

Data set [1] in a line: folding enthalpy; higher = less favourable; fluorescence melt of hairpins on a sequencing array, two-state fit. Particulars: sodium 0.088 M. The procedure, abridged:
(§1)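 Cy3 fluorescence of library hairpins on a sequenced MiSeq flow cell, with annealed Cy3 and quencher oligos, was imaged in 50 mM Na-HEPES pH 8.0, 25 mM NaCl in 2.5 °C steps up to 60 °C. Signals were normalised to pre-quench Cy3 and to control variants. Melting temperature and folding enthalpy came from bootstrapped two-state fits, inverse-variance combined over four replicates. Fitted temperatures were raised by 9.35 °C to match UV melts.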

The nature of data set [2]: melting temperature; fluorescence melt of hairpins on a sequencing array, two-state fit, raised by 9.35 °C to match UV melts. As to conditions: sodium 0.088 M. The procedure, abridged: as §1

GAGCTGGGAAACCAACTC (((.(((....))).))): the folding enthalpy in data set [1] was -32 kcal/mol. Moreover, in data set [2], the Tm worked out at 39.9 °C.

Consider GAGCTGGGAAACCAGTTC ((.((((....)))).)), for which the folding enthalpy in data set [1] is -24.4 kcal/mol. Further, the Tm in data set [2] was found to be 47.4 °C.

Consider GAGCTGGGAAACTGGCTC ((((..(....)..)))), for which the folding enthalpy in data set [1] was -27.6 kcal/mol. In data set [2], the Tm is 46.7 °C.

Regarding GAGCTTCCGAAAGGACTC (((..(((....)))))), in data set [1], the folding enthalpy is -27.4 kcal/mol. Also, the Tm in data set [2] was 29.2 °C.

As for GAGCTTGGAAACAAGCTC (((((((....))))))), the folding enthalpy in data set [1] is -35.1 kcal/mol. Moreover, the Tm in data set [2] turned out to be 67.8 °C.

Consider GAGGAACCGAAAGGTCTC (((..(((....)))))), for which the folding enthalpy in data set [1] is -15.4 kcal/mol. In addition, in data set [2], the Tm was 35.2 °C.

As for GAGGAAGGAAACTTCTTC ((.((((....)))).)), in data set [1], the folding enthalpy is -16.7 kcal/mol. The Tm in data set [2] came out at 33.9 °C.

Take GAGGACCGAAAGGTCTC (((.(((....)))))): the folding enthalpy in data set [1] was -10.9 kcal/mol. Moreover, the Tm in data set [2] was 46.5 °C.

For GAGGACGAAAGTCGTCTC ((((((....)))..))), the folding enthalpy in data set [1] was -28.6 kcal/mol. In data set [2], the Tm stood at 52.2 °C.

For GAGGACGAAAGTCTGCTC ((((((....)))..))), the folding enthalpy in data set [1] was -14.4 kcal/mol. Besides, the Tm in data set [2] was 39.2 °C.

As for GAGGACGGAAACGTTCTC (((.(((....))).))), in data set [1], the folding enthalpy was -41.9 kcal/mol. Moreover, the Tm in data set [2] was 51.6 °C.

In the case of GAGGAGGGAAACTTCCTC (((((.(....).))))), the folding enthalpy in data set [1] is -25.6 kcal/mol. In data set [2], the Tm was found to be 41.9 °C.

Regarding GAGGATGGAAACGTCCTC (((((.(....).))))), in data set [1], the folding enthalpy was -34.9 kcal/mol. The Tm in data set [2] stood at 49.6 °C.

With GAGGCACCGAAAGGTCTC (((..(((....)))))), the folding enthalpy in data set [1] was -11.5 kcal/mol. Further, in data set [2], the Tm worked out at 31.3 °C.

GAGGCAGCGAAAGCTCTC (((..(((....)))))): in data set [1], the folding enthalpy is -10.2 kcal/mol. For the same sequence, the Tm in data set [2] came to 31.8 °C.

GAGGCCGAAAGGCACCTC ((((((....)))..))): the folding enthalpy in data set [1] is -8.77 kcal/mol. Also, in data set [2], the Tm worked out at 40 °C.

As to GAGGCCGAAAGGCATCTC ((((((....)))..))), in data set [1], the folding enthalpy is -17.1 kcal/mol. In data set [2], the Tm worked out at 68.4 °C.

Consider GAGGCCGCGAAAGCGCTC (((..(((....)))))), for which the folding enthalpy in data set [1] is -12.8 kcal/mol. Moreover, the Tm in data set [2] was 35 °C.

Regarding GAGGCTGGAAACAACCTC ((((.((....)).)))), the folding enthalpy in data set [1] was -29.2 kcal/mol. In data set [2], the Tm came to 41.8 °C.

As for GAGGCTGGAAACAGCCCC (.(((((....))))).), in data set [1], the folding enthalpy was -8.68 kcal/mol. Further, in data set [2], the Tm came out at 46.1 °C.

Regarding GAGGCTGGAAACAGTCTC (((.(((....))).))), the folding enthalpy in data set [1] is -35.8 kcal/mol. In data set [2], the Tm was found to be 52.6 °C.

Regarding GAGGGAGCGAAAGCTCTC (((..(((....)))))), in data set [1], the folding enthalpy was -9.38 kcal/mol. The Tm in data set [2] amounted to 42.8 °C.

GAGGGAGGAAACTCCCCC (.(((((....))))).): the folding enthalpy in data set [1] was -10.5 kcal/mol. Besides, the Tm in data set [2] was 41.9 °C.

With GAGGGCACGAAAGTGCTC (((..(((....)))))), in data set [1], the folding enthalpy is -7.41 kcal/mol. Besides, in data set [2], the Tm was determined as 44 °C.

For the sequence GAGGGCGAAAGCCCACTC ((((((....)))..))), in data set [1], the folding enthalpy is -10.6 kcal/mol. Also, in data set [2], the Tm amounted to 55.6 °C.

Consider GAGGGCGGAAACGCCCCC (.(((((....))))).), for which, in data set [1], the folding enthalpy is -5.82 kcal/mol. Further, the Tm in data set [2] was determined as 45.8 °C.

As to GAGGGGGAAACCCCTC ((((((....)))))), in data set [1], the folding enthalpy is -30 kcal/mol. Moreover, the Tm in data set [2] was 65.4 °C.

For the sequence GAGGGTGAAAACCCTC ((((((....)))))), the folding enthalpy in data set [1] was -32.4 kcal/mol. In addition, the Tm in data set [2] worked out at 64.2 °C.

GAGGGTGGAAACACCCTC (((((((....))))))): in data set [1], the folding enthalpy was -35 kcal/mol. Besides, the Tm in data set [2] was 68.7 °C.

Regarding GAGGGTGGAAACACTCTC (((.(((....))).))), the folding enthalpy in data set [1] was -29.9 kcal/mol. For the same sequence, the Tm in data set [2] came out at 52.3 °C.

Turning to GAGGGTGGAAACGCCCTC (((((.(....).))))), the folding enthalpy in data set [1] is -44.3 kcal/mol. Further, the Tm in data set [2] came to 57.6 °C.

Take GAGGGTGGAAACGTCCTC ((((..(....)..)))): the folding enthalpy in data set [1] was -23.9 kcal/mol. In data set [2], the Tm was determined as 35.1 °C.

For GAGGTAGGAAACTATCTC (((.(((....))).))), in data set [1], the folding enthalpy is -26.6 kcal/mol. Moreover, the Tm in data set [2] came to 38.7 °C.

In the case of GAGGTCGGAAACGATCTC (((.(((....))).))), the folding enthalpy in data set [1] was -43.8 kcal/mol. Also, the Tm in data set [2] was determined as 52.5 °C.

Consider GAGGTCGGAAACGGCTTC ((.(.((....)).).)), for which the folding enthalpy in data set [1] is -20.5 kcal/mol. Besides, the Tm in data set [2] was 36.1 °C.

With GAGGTGAAAACCTC (((((....))))), the folding enthalpy in data set [1] is -22.7 kcal/mol. Moreover, the Tm in data set [2] came out at 53.3 °C.

Turning to GAGGTGCCGAAAGGCCTC (((..(((....)))))), in data set [1], the folding enthalpy is -10.8 kcal/mol. For the same sequence, the Tm in data set [2] was found to be 37.5 °C.

With GAGGTGGCGAAAGCCCTC (((..(((....)))))), the folding enthalpy in data set [1] is -14.4 kcal/mol. The Tm in data set [2] came out at 43.7 °C.

With GAGGTGGGAAACCATCTC (((.(((....))).))), the folding enthalpy in data set [1] is -31.3 kcal/mol. Moreover, the Tm in data set [2] was determined as 47.7 °C.

For GAGGTTGGAAACGACCTC (((((.(....).))))), in data set [1], the folding enthalpy is -34.4 kcal/mol. Moreover, the Tm in data set [2] was 51.3 °C.

Regarding GAGTAACGAAAGTTCCTC (((.(((....))).))), the folding enthalpy in data set [1] was -19.8 kcal/mol. For the same sequence, the Tm in data set [2] turned out to be 38 °C.

As for GAGTAAGAAATTACTC ((((((....)))))), the folding enthalpy in data set [1] is -24.5 kcal/mol. For the same sequence, in data set [2], the Tm is 40.1 °C.

In the case of GAGTAAGGAAACCTACTC (((((.(....).))))), the folding enthalpy in data set [1] is -26.6 kcal/mol. Also, in data set [2], the Tm was 33.2 °C.

In the case of GAGTAAGGAAACTCACTC ((((.((....)).)))), in data set [1], the folding enthalpy was -14.8 kcal/mol. In addition, the Tm in data set [2] worked out at 24.8 °C.

Regarding GAGTACGGAAACGCACTC ((((.((....)).)))), the folding enthalpy in data set [1] is -31.6 kcal/mol. Further, in data set [2], the Tm turned out to be 45.3 °C.

As to GAGTACGGAAACGTATTC ((.((((....)))).)), in data set [1], the folding enthalpy is -24.4 kcal/mol. The Tm in data set [2] amounted to 41.6 °C.

GAGTACGGAAACGTGCTC (((.(((....))).))): in data set [1], the folding enthalpy is -48.9 kcal/mol. Besides, the Tm in data set [2] worked out at 53.8 °C.

Consider GAGTATGGAAACATGCTC (((.(((....))).))), for which, in data set [1], the folding enthalpy is -34.1 kcal/mol. In data set [2], the Tm is 46.8 °C.

For the sequence GAGTCACGAAAGTGTCTC (((.(((....))).))), in data set [1], the folding enthalpy was -30 kcal/mol. For the same sequence, the Tm in data set [2] was 49.8 °C.

GAGTCAGCGAAAGCTCTC (((..(((....)))))): in data set [1], the folding enthalpy is -11.8 kcal/mol. The Tm in data set [2] was found to be 30.1 °C.

Consider GAGTCAGGAAACTGACCC (.(((((....))))).), for which the folding enthalpy in data set [1] is -13.4 kcal/mol. Further, the Tm in data set [2] amounted to 40.5 °C.

As for GAGTCAGGAAACTGACTC (((((((....))))))), the folding enthalpy in data set [1] was -37 kcal/mol. Further, in data set [2], the Tm came to 62.6 °C.

With GAGTCCGAAAGGACGCTC ((((((....)))..))), the folding enthalpy in data set [1] is -13.6 kcal/mol. Besides, the Tm in data set [2] was determined as 64.2 °C.

With GAGTCCGAAAGGAGACTC ((((((....)))..))), in data set [1], the folding enthalpy was -21.9 kcal/mol. Besides, the Tm in data set [2] worked out at 44.9 °C.

As to GAGTCCGAAAGGAGCTC ((((((....))).))), in data set [1], the folding enthalpy was -22 kcal/mol. Further, the Tm in data set [2] came out at 47.2 °C.
